Experimental findings from ChEMBL document CHEMBL4350993, “Dipropargyl substituted diphenylpyrimidines as dual inhibitors of monoamine oxidase and acetylcholinesterase” (Eur J Med Chem, 2019) are described below.

Data set [1] deals with T1, Amine oxidase [flavin-containing] B (Homo sapiens, UniProt P27338).
T1 sequence (P27338 whole entry): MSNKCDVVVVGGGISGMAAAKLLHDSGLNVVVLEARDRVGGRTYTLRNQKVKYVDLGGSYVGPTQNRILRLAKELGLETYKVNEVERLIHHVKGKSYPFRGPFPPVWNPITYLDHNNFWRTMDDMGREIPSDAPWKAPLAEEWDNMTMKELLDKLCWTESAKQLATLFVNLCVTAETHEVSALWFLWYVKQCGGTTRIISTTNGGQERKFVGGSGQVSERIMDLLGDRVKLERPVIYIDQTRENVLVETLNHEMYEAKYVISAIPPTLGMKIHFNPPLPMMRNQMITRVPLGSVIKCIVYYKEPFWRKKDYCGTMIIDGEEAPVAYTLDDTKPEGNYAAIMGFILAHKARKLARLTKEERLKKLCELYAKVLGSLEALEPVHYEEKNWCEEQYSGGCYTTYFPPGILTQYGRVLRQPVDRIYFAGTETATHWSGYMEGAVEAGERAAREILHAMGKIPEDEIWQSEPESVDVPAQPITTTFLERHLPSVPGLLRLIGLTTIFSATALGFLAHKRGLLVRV
The experiment in a line: Inhibition of human recombinant microsomal MAO-B expressed in baculovirus infected BTI-TN-5B1-4 cells assessed as reduction in production of H202 using p-tyramine as substrate incubated for 30 mins followed by substrate addition by horse radish peroxidase/Amplex red reagent based fluorescence assay. It counts as cell-based.

Data set [2] concerns the target T2, Amine oxidase [flavin-containing] A (Homo sapiens, UniProt P21397).
T2 sequence (P21397 whole entry): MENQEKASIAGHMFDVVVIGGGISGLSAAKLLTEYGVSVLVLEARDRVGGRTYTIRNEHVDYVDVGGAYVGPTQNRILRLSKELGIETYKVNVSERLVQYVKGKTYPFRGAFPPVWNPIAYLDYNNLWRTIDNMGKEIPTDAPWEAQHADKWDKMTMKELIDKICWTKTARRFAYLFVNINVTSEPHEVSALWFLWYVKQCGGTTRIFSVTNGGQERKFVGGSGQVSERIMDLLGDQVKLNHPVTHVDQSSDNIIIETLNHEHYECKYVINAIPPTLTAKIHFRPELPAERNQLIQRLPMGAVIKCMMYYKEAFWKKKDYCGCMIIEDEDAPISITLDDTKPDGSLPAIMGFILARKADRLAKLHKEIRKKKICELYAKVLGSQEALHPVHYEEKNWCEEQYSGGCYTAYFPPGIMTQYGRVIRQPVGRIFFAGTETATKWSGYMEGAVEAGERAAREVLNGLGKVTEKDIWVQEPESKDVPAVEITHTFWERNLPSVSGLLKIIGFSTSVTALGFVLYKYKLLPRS
The experiment in a line: Inhibition of human recombinant microsomal MAO-A expressed in baculovirus infected BTI-TN-5B1-4 cells assessed as reduction in production of H202 using p-tyramine as substrate incubated for 30 mins followed by substrate addition by horse radish peroxidase/Amplex red reagent based fluorescence assay. The class given is cell-based. To be noted: read-out: IC50.

For the next data set, the target named is Acetylcholinesterase (Electrophorus electricus, UniProt O42275). As to the kind of experiment: Inhibition of electric eel AChE assessed as reduction in production of H202 using acetylcholine as substrate incubated for 15 mins followed by substrate addition by horse radish peroxidase/Amplex red reagent based fluorescence assay.
For a further data set, the species on record is Homo sapiens. As to the kind of experiment: Selectivity index, ratio of IC50 for human recombinant microsomal MAO- A expressed in baculovirus infected BTI-TN-5B1- 4 cells using p-tyramine as substrate to IC50 for human recombinant microsomal MAO- B expressed in baculovirus infected BTI-TN-5B1- 4 cells using p-tyramine as substrate by horse radish peroxidase/Amplex red reagent based fluorescence assay. Summed up: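 Recombinant hMAO-A (1.1 µg) or hMAO-B (7.5 µg) preincubated with inhibitor over a concentration range for 30 min at 37 °C in 0.05 M sodium phosphate, pH 7.4. Reaction started with 1 mM p-tyramine, 200 µM Amplex Red and 1 U/mL HRP (final concentrations). H₂O₂ was read by fluorescence (ex 545/em 590 nm) after 30 min dark incubation. Background without enzyme was subtracted; vehicle served as control.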

In data set [3] the target is Acetylcholinesterase (Electrophorus electricus) (UniProt O42275). The experiment in a line: Reversible inhibition of electric eel AChE assessed as recovery of enzyme activity at 100 times IC50 using acetylcholine as substrate relative to control.
The target is the same in data set [4]. The experiment in a line: Reversible inhibition of electric eel AChE assessed as recovery of enzyme activity at 10 times IC50 using acetylcholine as substrate relative to control.
Data set [5] shares this target. As to the kind of experiment: Reversible inhibition of electric eel AChE assessed as recovery of enzyme activity at IC50 using acetylcholine as substrate relative to control.
For data set [6] the target is unchanged. The experiment in a line: Reversible inhibition of electric eel AChE assessed as recovery of enzyme activity at 0.1 times IC50 using acetylcholine as substrate relative to control.
Data set [7] concerns SH-SY5Y. The experiment in a line: Inhibition of ROS generation in human SH-SY5Y cells at 1 uM measured after 24 hrs by DCF-DA dye based fluorescence assay relative to control. The class given is functional. The gist of the method:
(§1)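 SH-SY5Y cells, about 10,000/well, grown 24 h in DMEM/F-12 with 10% FBS, horse serum and 1% penicillin. Washed with PBS, then exposed to compound without FBS for 24 h (1, 5, 25 μM). Rinsed three times in PBS, loaded with H2DCF-DA (50 μM) for 30 min at 37 °C, rinsed again. Fluorescence read at ex 478 / em 518 nm.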

Data set [8] deals with SH-SY5Y. The experiment in a line: Inhibition of ROS generation in human SH-SY5Y cells at 5 uM measured after 24 hrs by DCF-DA dye based fluorescence assay relative to control. It counts as functional. The gist of the method:
as §1

The test system of data set [9] is SH-SY5Y. The experiment in a line: Inhibition of ROS generation in human SH-SY5Y cells at 25 uM measured after 24 hrs by DCF-DA dye based fluorescence assay relative to control. The class given is functional. The gist of the method:
as §1

Data set [10] has as its system SH-SY5Y. The experiment in a line: Neuroprotective activity against 6-OHDA induced toxicity in human SH-SY5Y cells assessed as cell viability at 25 uM preincubated for 4 hrs followed by 6-OHDA addition and measured after 24 hrs by MTT assay (reference value: 48.52 %). The class given is functional. Particulars: read-out: Activity.
For data set [11], the system named is SH-SY5Y. As to the kind of experiment: Neuroprotective activity against 6-OHDA induced toxicity in human SH-SY5Y cells assessed as cell viability at 5 uM preincubated for 4 hrs followed by 6-OHDA addition and measured after 24 hrs by MTT assay (reference value: 48.52 %). The class given is functional. To be noted: read-out: Activity.
Data set [12] deals with SH-SY5Y. As to the kind of experiment: Neuroprotective activity against 6-OHDA induced toxicity in human SH-SY5Y cells assessed as cell viability at 1 uM preincubated for 4 hrs followed by 6-OHDA addition and measured after 24 hrs by MTT assay (reference value: 48.52 %). The class given is functional. Particulars: read-out: Activity.
A short description of data set [13]: Metal chelating activity of the compound assessed as formation of Cu2+ complex at 50 uM by UV-vis spectrophotometric analysis. The gist of the method: (§2)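 Absorption spectra recorded by UV–vis spectrophotometry for compound alone (50 μM final) and with CuSO₄, FeSO₄ or FeCl₃ (50 μM final); chelation judged from spectral change.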
Data set [14] in a line: Metal chelating activity of the compound assessed as formation of Fe2+ complex at 50 uM by UV-vis spectrophotometric analysis. The gist of the method: as §2
Data set [15] can be described thus: Metal chelating activity of the compound assessed as formation of Fe3+ complex at 50 uM by UV-vis spectrophotometric analysis. Summed up:
as §2

A short description of data set [16]: Cytotoxicity against human SH-SY5Y cells assessed as cell viability at 1 uM measured after 24 hrs by MTT assay relative to control. The class given is cell-based. To be noted: read-out: Activity. Summed up: (§3)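 SH-SY5Y cells, about 10,000/well, grown 24 h in DMEM/F-12 with 10% FBS, horse serum and 1% penicillin. Exposed to compound at 1, 5 or 25 μM for 24 h, serum-free, at 37 °C, 5% CO2. MTT added, 4 h at 37 °C, formazan dissolved in DMSO, OD read at 595 nm. Viability expressed relative to control.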

Data set [17] in a line: Cytotoxicity against human SH-SY5Y cells assessed as cell viability at 5 uM measured after 24 hrs by MTT assay relative to control. The class given is cell-based. Particulars: read-out: Activity. The gist of the method: as §3
Data set [18] is described as follows: Cytotoxicity against human SH-SY5Y cells assessed as cell viability at 25 uM measured after 24 hrs by MTT assay relative to control. It counts as cell-based. To be noted: read-out: Activity. Summed up:
as §3
(Formazan colour is commonly taken as a measure of viable cells.)

Data set [19] in a line: Octanol/water partition coefficient, logP of compound. It counts as physicochemical.
Data set [20] addresses Acetylcholinesterase (Electrophorus electricus) (UniProt O42275). To be noted: at 1 to 5 µM.

The source made the active and inactive calls. The rule behind the calls is not given here.

The term IC50 denotes the concentration that gives 50% inhibition. The inhibition is the change of the read-out against control, counted positive when it falls. As usually defined, the logP is a log measure of how a compound divides between an organic and an aqueous phase. A high value points to higher lipophilicity.

Acetylcholinesterase (Electrophorus electricus), sequence (O42275 24-633 limits assumed): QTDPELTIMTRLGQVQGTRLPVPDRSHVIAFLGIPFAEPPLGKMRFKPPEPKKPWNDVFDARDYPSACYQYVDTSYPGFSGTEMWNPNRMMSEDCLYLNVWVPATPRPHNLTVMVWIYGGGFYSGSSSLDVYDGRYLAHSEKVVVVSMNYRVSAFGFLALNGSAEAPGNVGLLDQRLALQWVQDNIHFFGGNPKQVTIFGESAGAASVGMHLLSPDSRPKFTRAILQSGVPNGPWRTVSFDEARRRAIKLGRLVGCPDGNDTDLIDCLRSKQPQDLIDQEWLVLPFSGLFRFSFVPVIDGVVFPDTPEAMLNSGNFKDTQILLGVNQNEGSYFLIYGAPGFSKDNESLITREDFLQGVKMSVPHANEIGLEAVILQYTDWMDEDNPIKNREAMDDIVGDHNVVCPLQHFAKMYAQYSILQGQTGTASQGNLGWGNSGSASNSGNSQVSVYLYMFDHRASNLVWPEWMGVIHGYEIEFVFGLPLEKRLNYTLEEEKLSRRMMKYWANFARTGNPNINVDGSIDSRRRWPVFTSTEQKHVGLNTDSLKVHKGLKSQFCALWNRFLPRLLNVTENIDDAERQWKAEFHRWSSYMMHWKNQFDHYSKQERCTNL
Acetylcholinesterase, sequence (O42275 whole entry): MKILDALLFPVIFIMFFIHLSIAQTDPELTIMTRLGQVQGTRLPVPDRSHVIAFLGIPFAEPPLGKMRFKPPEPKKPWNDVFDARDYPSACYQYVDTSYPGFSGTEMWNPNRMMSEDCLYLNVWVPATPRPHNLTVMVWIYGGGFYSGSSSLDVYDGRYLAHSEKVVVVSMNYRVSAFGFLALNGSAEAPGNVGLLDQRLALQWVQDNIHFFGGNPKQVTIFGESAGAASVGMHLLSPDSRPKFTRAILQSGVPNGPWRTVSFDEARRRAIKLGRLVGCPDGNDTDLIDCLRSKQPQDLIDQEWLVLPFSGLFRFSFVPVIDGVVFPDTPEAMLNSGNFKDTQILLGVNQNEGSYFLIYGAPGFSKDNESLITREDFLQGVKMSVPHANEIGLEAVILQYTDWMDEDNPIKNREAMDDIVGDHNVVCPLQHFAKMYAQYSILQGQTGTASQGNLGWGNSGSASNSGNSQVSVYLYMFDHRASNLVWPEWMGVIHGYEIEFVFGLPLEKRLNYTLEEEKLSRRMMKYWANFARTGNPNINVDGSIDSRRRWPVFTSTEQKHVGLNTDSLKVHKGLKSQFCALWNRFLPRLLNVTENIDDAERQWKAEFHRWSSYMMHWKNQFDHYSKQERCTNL

In the case of `C#CCOc1ccc(-c2cc(-c3cccc(OCC#C)c3)nc(N)n2)cc1`, the half-inhibitory concentration (IC50) stood at 1490 nM in data set [1], 24100 nM in [2] and 1740 nM at Acetylcholinesterase. The Ratio IC50 in the data set filed under Homo sapiens was found to be 16.1. In addition, the inhibition in data set [3] amounted to 7.35%; in data set [4] it was 12.3%; in data set [5], 41.8%; in data set [6], 82.8%. In the data set with SH-SY5Y [7], this compound displayed an inhibition at 1 µM of 68.3%. This compound also returned an inhibition at 5 µM in the data set on SH-SY5Y [8] of 47.2%. This compound registered an inhibition at 25 µM with SH-SY5Y [9] of 41%. Moreover, the viability at 25 µM with SH-SY5Y [10] is 52.3%. Further, the viability at 5 µM in the data set on SH-SY5Y [11] is 59.5%. Besides, the viability at 1 µM with SH-SY5Y [12] amounted to 60.5%. Also, the result in data set [13], in data set [14] and in data set [15] was inactive. For the same compound, the viability at 24 h, 1 µM in data set [16] is 87.3%. In data set [17], the viability at 24 h, 5 µM stood at 79.6%. In data set [18], the viability at 24 h, 25 µM stood at 69.2%. This compound also yielded a lipophilicity (logP) in data set [19] of 4.51. In addition, the inhibition result in data set [20] was “Active”.

For the compound `C#CCOc1ccc(-c2cc(-c3ccc(OCC#C)cc3)nc(N)n2)cc1`, the IC50 turned out to be 3300 nM in data set [1], 32100 nM in data set [2] and 1350 nM on Acetylcholinesterase. Besides, the Ratio IC50 in the data set filed under Homo sapiens is 9.7. For the same compound, the inhibition came out at 3.4% in data set [3], 10.2% in data set [4], 42.4% in [5] and 66.5% in data set [6]. In the data set on SH-SY5Y [7], this compound registered an inhibition at 1 µM of 89.8%. The compound further showed an inhibition at 5 µM in the data set with SH-SY5Y [8] of 30%. Moreover, in the data set on SH-SY5Y [9], testing at 25 µM gave an inhibition of 25.9%. Besides, in the data set with SH-SY5Y [10], the viability at 25 µM is 53.6%. Also, in the data set with SH-SY5Y [11], the viability at 5 µM stood at 62.4%. For the same compound, in the data set with SH-SY5Y [12], the viability at 1 µM worked out at 66.6%. Besides, the result in data set [13], in [14] and in [15] was inactive. In addition, in data set [16], the viability at 24 h, 1 µM amounted to 79%. In data set [17], the viability at 24 h, 5 µM came out at 73%. In data set [18], the viability at 24 h, 25 µM turned out to be 72.6%. This compound yielded a logP in data set [19] of 4.52.
